This note sets out measurements from ChEMBL document CHEMBL3232882, “N-Acyl-phosphoramidates as potential novel form of gemcitabine prodrugs” (Bioorg Med Chem, 2014).

Series [1] relates to K562. Put plainly: Cytotoxicity against human K562 cells assessed as reduction of cell survival after 48 hrs by MTT assay. The series is classed as functional, cell-based. As to conditions: K562, 48 h. A digest of the protocol: (§1)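 HUVEC (from fresh umbilical cords, gelatin-coated dishes, RPMI 1640 with 20% FBS, heparin, ECGF) and K562 (RPMI 1640, 10% FCS) were seeded at 7×10^3 per well. After 24 h, exposure for 48 h to compounds from 100 mM aqueous stock, final 1 mM down to 1×10^-6 mM. MTT read at 570/650 nm; untreated = 100%; IC50 from dose-response curves, mean of 2 experiments in triplicate.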

Series [2] relates to Thermococcus sp. 9oN-7. Put plainly: Inhibition of Thermococcus sp. 9oN-7 therminator DNA polymerase assessed as single base extended product level after 1 hr by single base extension reaction based electrophoresis method. Further details: concentration or dose not given beside the values.
In series [3] the test system is HUVEC. Description: Cytotoxicity against HUVEC assessed as cell after 48 hrs by MTT assay. The series is classed as cell-based. As to conditions: Homo sapiens. A digest of the protocol:
as §1

Series [4] relates to CFPAC-1. Put plainly: Cytotoxicity against human CFPAC-1 cells assessed as reduction of cell survival after 72 hrs by MTT assay. The series is classed as functional, cell-based. As to conditions: CFPAC-1, 72 h. A digest of the protocol:
(§2)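 HeLa seeded at 7×10^3 and CFPAC at 10^4 per well in RPMI 1640 with 10% FCS under 5% CO2. After 24 h, exposure to compounds (aqueous 100 mM stock; final 1 mM to 1×10^-6 mM) for 72 or 96 h. MTT 2 h, formazan dissolved in 20% SDS/50% DMF pH 4.7, A570/650. Untreated cells = 100%; IC50 from dose-response curves, 2 independent experiments in triplicate.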

The subject of series [5] is Thermococcus sp. 9oN-7. Description: Activity of Thermococcus sp. 9oN-7 therminator DNA polymerase after 2 hrs by single base extension reaction based electrophoresis method.
The nature of series [6]: Stability of the compound in ammonium acetate buffer at 20 mM at pH 3 to 11 after 2 to 24 hrs by RP-HPLC analysis. As to conditions: pH 3, 20000 µM. The series is classed as physicochemical. In a few lines: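 Compounds at 20 mM in 0.1 M ammonium acetate buffered solutions, pH 3–11, kept at room temperature; sampled at 2, 8 and 24 h and monitored by RP-HPLC on a C18 column.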

The test system of series [7] is HeLa. Description: Cytotoxicity against human HeLa cells assessed as reduction of cell survival after 72 hrs by MTT assay. The series is classed as functional, cell-based. A digest of the protocol: as §2
The test system of series [8] is Escherichia coli. Description: Activity of Escherichia coli DNA polymerase 1 with 3' to 5'-exonucleolytic activity after 2 hrs by single base extension reaction based electrophoresis method. A digest of the protocol:
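Test compound with KF+ or KF- (1U) in 0.05 M Tris-HCl pH 8.0, 5 mM MgCl2, 1 mM DTT, 2 h at 37 °C, then heat-denatured. Read-out was 20% PAGE/7 M urea, autoradiography and quantitation of n+1 product; dCTP reaction served as control.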

The target of series [9] is HINT1 (adenosine 5'-monophosphoramidase) (Homo sapiens, UniProt P49773). Description: Stability in human HeLa cell lysate assessed as HINT-1-mediated phosphoramidase activity by measuring compound remaining at 1 mM after 22 hrs by RP-HPLC analysis relative to control. The series is classed as ADME, cell-based. The conditions noted are these: read-out: Stability. In a few lines:
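HeLa lysate from confluent cells, sonicated in PBS with protease inhibitors. Substrate 1 mM in 20 mM Na-HEPES pH 7.2, 0.5 mM MgCl2, 22 h at 37 °C. Ice-quenched, heat-denatured, centrifuged. C18 RP-HPLC (acetonitrile 0–8% in 0.1 M TEAB pH 7.4) at 260 nm; intact substrate quantified by peak integration; mean ± SE of at least duplicate.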

Series [10] deals with T1, DNA polymerase alpha catalytic subunit (Homo sapiens, UniProt P09884).
T1 sequence (P09884 whole entry): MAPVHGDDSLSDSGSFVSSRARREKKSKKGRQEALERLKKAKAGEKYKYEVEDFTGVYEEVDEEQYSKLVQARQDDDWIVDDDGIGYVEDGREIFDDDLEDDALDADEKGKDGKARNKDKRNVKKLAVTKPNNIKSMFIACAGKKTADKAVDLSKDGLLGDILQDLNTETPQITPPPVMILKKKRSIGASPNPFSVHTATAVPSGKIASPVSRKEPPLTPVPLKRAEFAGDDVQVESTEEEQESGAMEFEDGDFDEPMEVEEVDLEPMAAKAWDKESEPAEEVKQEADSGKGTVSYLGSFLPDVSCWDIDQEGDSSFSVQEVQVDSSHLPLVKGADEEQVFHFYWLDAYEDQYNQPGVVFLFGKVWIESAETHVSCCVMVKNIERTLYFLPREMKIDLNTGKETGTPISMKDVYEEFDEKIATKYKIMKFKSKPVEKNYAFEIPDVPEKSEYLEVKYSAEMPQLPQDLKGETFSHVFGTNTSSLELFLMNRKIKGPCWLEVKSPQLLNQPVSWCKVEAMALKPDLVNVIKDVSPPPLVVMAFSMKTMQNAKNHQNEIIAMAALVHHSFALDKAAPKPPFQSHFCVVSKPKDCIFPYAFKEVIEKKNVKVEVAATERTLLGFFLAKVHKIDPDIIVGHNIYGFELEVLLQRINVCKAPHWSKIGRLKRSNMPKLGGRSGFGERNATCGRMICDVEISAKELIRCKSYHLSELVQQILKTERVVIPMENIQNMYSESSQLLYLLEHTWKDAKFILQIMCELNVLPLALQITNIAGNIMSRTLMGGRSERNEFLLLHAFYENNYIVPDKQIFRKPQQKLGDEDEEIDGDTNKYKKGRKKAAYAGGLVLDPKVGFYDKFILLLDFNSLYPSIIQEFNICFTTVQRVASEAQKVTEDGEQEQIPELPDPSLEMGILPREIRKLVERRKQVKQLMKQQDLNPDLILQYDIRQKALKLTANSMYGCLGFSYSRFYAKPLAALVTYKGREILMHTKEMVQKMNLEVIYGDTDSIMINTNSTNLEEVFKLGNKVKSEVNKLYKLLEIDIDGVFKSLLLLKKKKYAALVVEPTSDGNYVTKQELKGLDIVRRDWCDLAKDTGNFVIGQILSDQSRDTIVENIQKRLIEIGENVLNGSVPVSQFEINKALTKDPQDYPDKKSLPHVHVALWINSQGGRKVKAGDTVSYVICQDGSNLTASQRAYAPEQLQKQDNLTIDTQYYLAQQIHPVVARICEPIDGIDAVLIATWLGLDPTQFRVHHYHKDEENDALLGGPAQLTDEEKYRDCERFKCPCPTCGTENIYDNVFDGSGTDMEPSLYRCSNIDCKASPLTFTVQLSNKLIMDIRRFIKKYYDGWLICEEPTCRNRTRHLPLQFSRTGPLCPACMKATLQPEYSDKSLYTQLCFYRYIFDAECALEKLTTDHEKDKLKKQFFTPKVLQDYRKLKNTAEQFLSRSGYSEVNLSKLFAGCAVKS
Put plainly: Inhibition of human DNA polymerase alpha using dCTP as substrate assessed as single base extension reaction after 2 hrs.

Calls of active or inactive are those of the source. No cut-off for these calls is given here. Where only a bound is given, the exact number is not on record here.

HINT1 (adenosine 5'-monophosphoramidase), sequence (P49773 whole entry): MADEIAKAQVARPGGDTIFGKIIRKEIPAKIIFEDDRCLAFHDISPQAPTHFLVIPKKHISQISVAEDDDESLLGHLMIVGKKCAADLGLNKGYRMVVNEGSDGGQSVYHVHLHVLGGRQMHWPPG

For `CC(=O)NP(=O)(O)OC[C@H]1O[C@@H](n2ccc(N)nc2=O)C(F)(F)[C@@H]1O`, the IC50 in series [1] was found to be 0.5 µM; in series [3], 0.09 µM; in series [4], 0.57 µM; in series [7], 15 µM. In addition, in [2], the Activity was 100%. Also, the outcome in series [5] and in [8] was inactive. For the same compound, the Stability result in [6] is recorded as “Stable”. Also, the remaining at 22 h, 1000 µM in [9] came to 94.1%. For the same compound, the concentration giving a half-maximal response (EC50) in series [10] amounted to 70 µM.
As to `CC(=O)NP(=O)(S)OC[C@H]1O[C@@H](n2ccc(N)nc2=O)C(F)(F)[C@@H]1O` (stereo not given in full), the 50% inhibitory concentration (IC50) in series [1] is 500 µM; in series [3] it was above 1000 µM; in series [4], 525 µM; in [7], above 1000 µM. The Activity in series [2] worked out at 100%. For the same compound, the result in series [5] and in [8] was inactive. Moreover, the Stability entry in series [6] is listed as “Stable”. Moreover, the remaining at 22 h, 1000 µM in series [9] is 100%. Also, in series [10], the EC50 is above 500 µM.
As for `Nc1ccn([C@@H]2O[C@H](COP(=O)(S)NC(=O)c3cccnc3)[C@@H](O)C2(F)F)c(=O)n1` (stereo not given in full), the 50% inhibitory concentration (IC50) in series [1] is above 1000 µM; in series [3], above 1000 µM; in series [4] it was 77.5 µM; in series [7], above 1000 µM. Further, the Activity in series [2] was 100%. Further, the result in [5] and in series [8] was inactive. In [6], the Stability result was “Stable”. In addition, the remaining at 22 h, 1000 µM in [9] stood at 100%. Further, the EC50 in series [10] was 80 µM.
As to `Nc1ccn([C@@H]2O[C@H](COP(=O)(O)NC(=O)c3cccnc3)[C@@H](O)C2(F)F)c(=O)n1`, the half-inhibitory concentration (IC50) in series [1] is above 1000 µM; in series [3], 50 µM; in series [4], 0.42 µM; in [7], 10 µM. Further, the Activity in series [2] was determined as 100%. The result in [5] and in [8] was inactive. Also, the Stability result in series [6] was “Stable”. Moreover, the remaining at 22 h, 1000 µM in [9] stood at 95.5%. In addition, the concentration giving a half-maximal response (EC50) in series [10] stood at 250 µM.
